Screening results deposited in PubChem by The Scripps Research Institute Molecular Screening Center.
CHRM4 agonist: agonists of human muscarinic M4 receptor (CHRM4); P08173; CHO-K1 hM4/Gqi5, Fluo-8 calcium fluorescence; vehicle 0%, full acetylcholine response 100%; activation, % at 3 µM; 0.14% of 360,000 active; AID 624127;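 active means activation above the run mean over all test wells plus 3 SD, cut at about 32% in these data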;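 further: peak over basal fluorescence ratio per well then scaled between controls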
Target sequence (P08173 whole entry, looked up): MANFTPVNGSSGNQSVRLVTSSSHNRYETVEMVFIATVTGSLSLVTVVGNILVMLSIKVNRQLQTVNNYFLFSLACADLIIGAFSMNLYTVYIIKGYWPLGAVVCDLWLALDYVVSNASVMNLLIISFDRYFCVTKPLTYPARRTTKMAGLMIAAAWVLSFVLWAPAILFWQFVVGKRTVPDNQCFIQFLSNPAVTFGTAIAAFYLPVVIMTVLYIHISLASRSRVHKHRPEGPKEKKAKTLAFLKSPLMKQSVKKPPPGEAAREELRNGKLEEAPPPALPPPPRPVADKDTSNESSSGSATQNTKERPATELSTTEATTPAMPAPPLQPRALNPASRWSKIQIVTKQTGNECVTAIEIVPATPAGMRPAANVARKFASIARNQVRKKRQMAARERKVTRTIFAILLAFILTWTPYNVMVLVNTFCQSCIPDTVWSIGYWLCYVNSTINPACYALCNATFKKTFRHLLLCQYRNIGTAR
CHRM4 PAM: positive allosteric modulators of human muscarinic M4 receptor; P08173; CHO-K1 hM4/Gqi5, Fluo-8 calcium fluorescence, ACh EC20; 0% = ACh EC20, 100% = maximal ACh; activation, % at 3 µM; 0.4% of 360,000 active; AID 624126;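 active means activation above its plate's cutoff, the mean activation of sample wells plus 3 SD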
M4 antag: antagonists of human muscarinic M4 receptor (CHRM4); 0.73% of 360,000 active; CHO-hM4 cells, ACh EC80, Fluo-8 calcium fluorescence; inhibition, % at 3 µM; AID 624125; P08173;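 active means inhibition above its plate's cutoff, the mean inhibition of sample wells plus 3 SD, cut at about 27% in these data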
CHRM5 agonist: CHRM5 agonism in calcium assay | P08912 | CHO-K1 hM5 cells, Fluo-8 calcium fluorescence; 0% DMSO wells, 100% maximal acetylcholine response | activation, % at 3 µM | 0.19% of 360,000 active | AID 624037;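 active means activation above the run's mean over test compounds plus 3 SD, cut at about 23% in these data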;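 further: signal is peak over basal fluorescence ratio across the kinetic read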
M5 antag: CHRM5 antagonism in calcium assay; P08912; inhibition, % at 3 µM; 0.59% of 360,000 active; CHO-hM5 cells, Fluo-8 calcium fluorescence, ACh EC80; AID 624040;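 active means inhibition above a per-plate cutoff, the mean of that plate's test compounds plus 3 SD, cut at about 27% in these data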
CHRM5 PAM: potentiates acetylcholine response at human M5 receptor; P08912; CHO-K1 hM5, Fluo-8 calcium, ACh EC20 PAM; 0% = ACh EC20, 100% = ACh EC100; activation, % at 3 µM; 0.3% of 360,000 active; AID 624038;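 active means activation above the run cutoff, the mean activation of all test compounds plus 3 SD, cut at about 18% in these data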
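Test system: CHO-K1 hM5 cells / Doses: single-point, 3 µM nominal / Times: Post-acetylcholine fluorescence recording 140 s / Technique: Fluo-8 calcium fluorescence / Measure: Max/basal fluorescence ratio as % of EC20–EC100 ACh window / Benchmarks: low control EC20 acetylcholine (0%), high control EC100 acetylcholine (100%) / Replicates: one well per compound, no replicates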
A number is an active result; n = inactive. An excerpt weighted towards active compounds, which were near 1.9% of everything screened.

SMILES	CHRM4 agonist	CHRM4 PAM	M4 antag	CHRM5 agonist	M5 antag	CHRM5 PAM
O=C1CCC(NC(=O)c2ccccc2)C(=O)N1 (stereo not drawn)	n	n	n	n	n	n
CCCOc1ccc(C(=O)NNC(=S)NC(=O)c2cccs2)cc1	110	n	63	72	42	n
O=C(Nc1csc([N+](=O)[O-])c1)Nc1c(Cl)cccc1Cl	n	n	n	n	n	n
Cc1ccccc1CC1(CO)CCCN(C(=O)CCC(F)(F)F)C1 (stereo not drawn)	n	n	n	n	n	n
COc1ccc([N+](=O)[O-])cc1NC(=O)CSc1nncn1-c1ccccc1	n	n	n	n	n	n
CSc1cccc(NC(=S)N(CCN(C)C)C(C)c2ccccn2)c1 (stereo not drawn)	n	n	33.3	n	n	n
COC(=O)CNC(=O)c1ccc(C)s1	n	n	n	n	n	n
COc1ccc2c(c1)OC[C@H]1[C@H]2N2C(=O)c3cc(OC)ccc3NC(=O)[C@@]2(C)[C@H]1c1ccccc1	n	n	26	n	n	n
C[C@@]12C(=O)Nc3cc(F)ccc3C(=O)N1[C@H]1c3ccccc3OC[C@@H]1[C@@H]2c1ccccc1	n	n	73	n	n	n
CN1CCN(c2ccc([N+](=O)[O-])cc2C(=O)c2ccc(Br)cc2)CC1	n	n	n	n	37	n
CCCCOCCCNc1ncnc2c1[nH]c1ccccc12	n	n	31	n	28	n
O=C(OCCCN1CCCC1)C1(c2ccccc2)CCCC1	n	n	63	n	39	n
O=S(=O)(NC1CCCC1)c1ccc(S(=O)(=O)N2CCc3ccccc32)cc1	n	n	29	n	29	n
c1ccn2cc(-c3ccc4c(c3)OCO4)cc2c1	n	n	n	n	n	n
Cc1cccc(C)c1NC(=O)C(c1ccc(C#N)cc1)n1c(=O)c(-c2ccccc2)nc2ccccc21 (stereo not drawn)	n	22.8	n	n	n	n
CNc1nc(Nc2ccc([N+](=O)[O-])cc2)nc(OCC(F)(F)F)n1	n	n	n	n	n	n
CCn1c(=O)n(CC)c2cc(NC(=O)c3ccccc3Cl)ccc21	n	n	n	n	n	20
CCCCCc1ccc(OCCC[n+]2ccccc2)c(CCCCC)c1	n	n	32	n	32	n
CN1C(=O)c2ccc(C(=O)NCc3ccco3)cc2C1=O	n	n	n	n	n	n
O=[N+]([O-])c1ccc(Sc2cccc[n+]2[O-])c2nonc12	n	n	64	n	41	n
C/C(CC1CC(COCC(C)C)OC1=O)=N\Nc1nc(-c2ccccc2)cs1 (stereo not drawn)	n	n	29.9	n	n	n
Cc1nc2ccccn2c1C(=O)NNC(=O)Nc1ccccc1	n	n	n	n	n	n
COc1ccc(N=C2C(=O)N3c4c(cccc42)C(C)=CC3(C)C)cc1	n	n	n	29	n	n
O=C(c1ccc(OC2CCN(CCc3ccccc3)CC2)cc1)N1CCCC(O)C1 (stereo not drawn)	n	n	n	n	n	n
CC(C)CN(C(=O)COC(=O)CCCc1nc2ccccc2s1)c1c(N)n(Cc2ccccc2)c(=O)[nH]c1=O	n	n	n	n	n	n
SMILES	CHRM4 agonist	CHRM4 PAM	M4 antag	CHRM5 agonist	M5 antag	CHRM5 PAM
CCC(=O)N1CCc2cc(S(=O)(=O)CCC(=O)Nc3nc(C)cs3)ccc21	n	n	n	n	n	28
Cc1ccc(NC(=O)C2(c3ccccc3)CCOCC2)cc1	n	n	n	n	n	n
CC(C)(C)NC(=O)C(c1cccs1)N(Cc1ccco1)C(=O)c1csnn1 (stereo not drawn)	n	n	n	n	n	n
COc1cccc(CNC(=O)CCCn2ncn3c(cc4occc43)c2=O)c1	n	n	n	n	n	n
COC(=O)c1sccc1NC(=O)c1cccnc1	n	n	n	n	n	n
CCn1c(NC(=O)C(C)C)c(-c2cccs2)c(=O)c2ccccc21	n	n	n	n	n	n
O=C(Nc1cccc(C(=O)Nc2cccc(Br)c2)c1)c1ccccc1	n	n	n	n	30	n
O=C(O)C1CCC(=O)N(C2CC2)C1c1ccccc1 (stereo not drawn)	n	n	n	n	n	n
CCS(=O)(=O)N1CCN(C(=O)c2ccco2)CC1	n	n	n	n	n	n
O=C(COC(=O)c1c[nH]c2ccccc12)NC1CCCC1	n	n	n	n	n	n
N#CCCN1CCCc2cc(N=Nc3ccc(C(F)(F)F)cc3)ccc21	n	n	n	n	n	20.0
CCCCCCCC[n+]1cccc(C(=O)N(CC)CC)c1	n	n	n	n	n	n
c1ccc(COc2ccc(OCCCN3CCCC3)cc2)cc1	n	n	n	n	n	n
CC(C)c1ccc(CNc2ccc(N3CCOCC3)cc2)cc1	n	n	n	n	n	n
CCOCCCNc1ncnc2c1[nH]c1ccccc12	n	n	n	n	n	n
C1CC2CN(c3nc4nonc4nc3N3CCSCC3)CCN2C1 (stereo not drawn)	n	n	n	n	n	n
Cc1ccc(C2/C(=C(\O)c3c(C)nc4c(C)cccn34)C(=O)C(=O)N2CCN(C)C)o1 (stereo not drawn)	n	n	n	n	n	n
O=C(O)c1ccccc1-c1ccc(/C=C/c2cc(C(F)(F)F)[nH]c(=O)n2)o1	n	n	n	44	n	n
O=C(CC(Cc1ccccc1)C(=O)O)Nc1ccc(Cl)c(Cl)c1 (stereo not drawn)	n	n	n	n	n	n
Cc1ccc(CNC(=O)CCc2nc3ccccc3c(=O)[nH]2)cc1	n	n	n	n	n	36
NS(=O)(=O)c1ccc(NS(=O)(=O)c2ccc(NC(=O)c3ccc(-c4ccccc4)cc3)cc2)cc1	n	n	n	27.2	n	n
Cc1ccc(C(=O)OCC(=O)N2CC(C)OC(C)C2)cc1 (stereo not drawn)	n	15.7	n	n	n	n
CCN(CC)CCN1C(=O)c2ccccc2NC1c1ccccc1F (stereo not drawn)	n	n	29	n	n	n
CCN(CC)c1ccc(C=C2C(=O)OC(c3ccccc3)OC2=O)cc1 (stereo not drawn)	n	n	n	n	n	n
COc1ccc(C(=O)NC(=S)Nc2ccc(N3CCN(C(C)=O)CC3)cc2)cc1[N+](=O)[O-]	n	n	n	n	n	n
CC(=O)Nc1ccc(C(=O)OCC(=O)Nc2ccc(N3CCOCC3)cc2)cc1	n	n	n	n	n	n
CCN(CC)C(=O)C1c2ccccc2Oc2ccccc21	32.7	n	n	53.3	n	n
